# Reference: publication PMC2810141 (Biochemistry, 2008)
# “Also recorded” adds a separate entry of the source.
# Legend:
# [1] = target: T1, human P4H (Homo sapiens, UniProt P13674); assay: HPLC-based assay of P4H enzymatic activity; format: biochemical; details: for Product formation as substrate for P4H: HPLC (for Mtp also mass spectrometry), data not shown; for Substrate or Inhibitor: PEG-Gly–Tyr–Yaa–GlyOEt, 50 mM Tris–HCl pH 7.8, P4H 90 nM, α-ketoglutarate 500 μM; for Substrate or Inhibitor / kcat / Km / kcat/KM / kcat/KM relative to that of the Pro-containing peptide: HPLC-based assay; for Substrate or Inhibitor / kcat / Km / kcat/KM: 5 min, 30 °C; for kcat / Km / kcat/KM: pH 7.8, P4H 90 nM, substrate 0.05–3 mM, mean ± SE of three replicates; for kcat / Km: Michaelis–Menten fit
# T1 sequence (P13674 18-534): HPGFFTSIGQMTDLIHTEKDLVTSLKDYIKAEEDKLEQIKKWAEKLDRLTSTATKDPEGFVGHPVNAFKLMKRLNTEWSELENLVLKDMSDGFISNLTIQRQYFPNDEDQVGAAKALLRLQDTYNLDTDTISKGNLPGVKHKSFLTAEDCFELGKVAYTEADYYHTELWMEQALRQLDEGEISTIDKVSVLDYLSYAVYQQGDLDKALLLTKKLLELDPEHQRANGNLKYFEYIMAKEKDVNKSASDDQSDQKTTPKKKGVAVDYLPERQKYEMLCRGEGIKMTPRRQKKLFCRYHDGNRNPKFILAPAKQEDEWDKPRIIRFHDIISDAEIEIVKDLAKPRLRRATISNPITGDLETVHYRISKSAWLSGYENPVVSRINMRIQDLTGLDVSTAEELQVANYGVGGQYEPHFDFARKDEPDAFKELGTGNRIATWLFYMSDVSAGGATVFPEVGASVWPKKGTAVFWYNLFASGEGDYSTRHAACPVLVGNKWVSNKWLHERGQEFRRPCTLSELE
# T1 sequence (P07237 18-508 partner): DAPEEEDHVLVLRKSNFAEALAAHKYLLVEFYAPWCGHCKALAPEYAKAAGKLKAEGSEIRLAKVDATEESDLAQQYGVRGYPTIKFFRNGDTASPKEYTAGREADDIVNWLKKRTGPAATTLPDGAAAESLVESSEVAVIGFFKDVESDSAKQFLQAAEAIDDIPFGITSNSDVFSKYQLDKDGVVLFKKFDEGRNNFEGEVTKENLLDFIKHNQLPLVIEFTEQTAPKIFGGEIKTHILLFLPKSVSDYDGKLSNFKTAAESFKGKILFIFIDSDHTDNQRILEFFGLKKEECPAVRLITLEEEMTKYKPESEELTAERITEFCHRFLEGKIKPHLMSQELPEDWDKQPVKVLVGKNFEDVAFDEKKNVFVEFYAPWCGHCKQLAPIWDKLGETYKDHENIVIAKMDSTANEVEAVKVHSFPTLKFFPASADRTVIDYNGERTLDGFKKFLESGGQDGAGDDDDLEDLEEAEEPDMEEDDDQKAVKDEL
# Summary of the method: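 Human P4H from a previously reported preparation at 90 nM, in 50 mM Tris–HCl pH 7.8 with BSA 1 mg/mL, catalase 100 μg/mL, DTT 100 μM, ascorbate 2 mM, FeSO4 50 μM and α-ketoglutarate 500 μM. Started with tetrapeptide (0.05–3 mM; ethanol stock), run 5 min at 30 °C, then boiled 60 s. Triplicates. C18 HPLC; substrate:product ratio from A214; Michaelis–Menten fit.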
# [2] = target: T1, human P4H; assay: [14C]CO2-release assay from [1-14C]α-ketoglutarate; format: biochemical; details: substrate at 10% of KM; duplicate
# Summary of the method: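 Release of [14C]CO2 from [1-14C]α-ketoglutarate. Component levels as in the HPLC assay, except P4H at 395 nM. Each peptide tested at 10% of its KM from the HPLC assay. Run in duplicate; the decarboxylation rate without peptide was subtracted. Rate (μM/min) expressed as % of the Pro-containing peptide.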
# [3] = test system: P4H; details: binds to the enzyme, not hydroxylated; ref [33]; cited from earlier work
Substance,Product formation as substrate for P4H [1],Substrate or Inhibitor [1],% of Pro (rate of CO2 release) [2] [%],kcat [1] [s⁻¹],Km ([1]; SEM) [µM],kcat ([1]; SEM) [s⁻¹],kcat/KM [1],kcat/KM relative to that for dansyl-Gly–Phe–Pro–GlyOEt ([1]; comparator value from ref [18]) [fold],kcat/KM relative to that of the Pro-containing peptide [1] [%],Inhibition of P4H enzymatic activity [3]
Cbz-Gly–Tyr–Mtp–GlyOEt,No product was detected,Neither,,,,,,,,
PEG-Gly–Tyr–Kep–GlyOEt,not found to be a substrate,neither substrates nor inhibitors; also recorded: Neither,,,,,,,,
PEG-Gly–Tyr–Pro–GlyOEt,,Substrate,100,6,580 ± 30,6 ± 0.12,10 ± 0.6 10^3 M^−1s^−1,3,,
PEG-Gly–Tyr–Thp–GlyOEt,,Substrate,6,,6400 ± 1400,7.83 ± 0.983,1.2 ± 0.3 10^3 M^−1s^−1,,12,
PEG-Gly–Tyr–flp–GlyOEt,No product formation was detected,Substrate,26,4.17,1600 ± 300,4.17 ± 0.35,2.7 ± 0.5 10^3 M^−1s^−1,,27,
polyproline,,,,,,,,,,competitive inhibitor
